This note sets out measurements from PMC3262149 (Angewandte Chemie (International Ed. in English), 2011).

The target of test [1] is T1, P. aeruginosa lectin LecA (Pseudomonas aeruginosa, UniProt Q05097).
T1 sequence (Q05097 1-122): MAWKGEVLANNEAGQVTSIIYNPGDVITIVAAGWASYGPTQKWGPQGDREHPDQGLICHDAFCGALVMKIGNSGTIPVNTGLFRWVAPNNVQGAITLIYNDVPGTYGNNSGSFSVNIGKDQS
Briefly: Hemagglutination inhibition assay. It is filed as biochemical. Conditions: relative to D-galactose. The gist of the method: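 Twofold serial dilutions of test compound were preincubated with LecA for 30 min at 4 °C. Rabbit erythrocytes (5 % solution in PBS) were then added and incubated 1 h at RT. MIC was taken as the highest dilution giving complete inhibition of hemagglutination.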

Test [2] addresses T1, P. aeruginosa lectin LecA. Briefly: Isothermal titration calorimetry. It counts as binding. Conditions: for n′ (stoichiometry, number of occupied lectin galactose binding sites per dendrimer) / ΔH / −T ΔS / r.p./n = (Kd(D-galactose)/Kd(ligand))/n: ITC; for n′ (stoichiometry, number of occupied lectin galactose binding sites per dendrimer) / ΔH / −T ΔS: 0.1 M Tris base, pH 7.5, 25 mM CaCl2, 25 °C, average of two independent runs; for r.p./n = (Kd(D-galactose)/Kd(ligand))/n: relative to D-galactose, per galactose residue.

Square brackets hold non-standard residues; d marks the D form. Side chains are listed from the residue outwards. Peptide text beside a SMILES is read from it. * marks the point of attachment. X1 = O=C(CCS[C@@H]1O[C@H](CO)[C@H](O)[C@H](O)[C@H]1O)*; βGal = OC[C@H]1O[C@@H](*)[C@H](O)[C@@H](O)[C@H]1O; Mpa = O=C(O)CCS

For the molecule `CC(C)S[C@@H]1O[C@H](CO)[C@H](O)[C@H](O)[C@H]1O` [IPTG, isopropyl-β-thiogalactoside], the “r.p./n, relative potency per galactose residue = (MIC(D-galactose)/MIC(ligand))/n” value in test [1] stood at 2.8. For the same molecule, in test [2], the “n′ (stoichiometry, number of occupied lectin galactose binding sites per dendrimer)” value amounted to 1.1±0.1; the ΔH was -8.9 ± 0.5 kcal/mol; the “−T ΔS” value was 2.8 ± 0.5 kcal/mol; the “r.p./n = (Kd(D-galactose)/Kd(ligand))/n” value came out at 2.7.

For the molecule `O=[N+]([O-])c1ccc(O[C@@H]2O[C@H](CO)[C@H](O)[C@H](O)[C@H]2O)cc1` [NPG, p-nitrophenyl-β-galactoside], in test [1], the “r.p./n, relative potency per galactose residue = (MIC(D-galactose)/MIC(ligand))/n” value is 5.7. Also, in test [2], the “n′ (stoichiometry, number of occupied lectin galactose binding sites per dendrimer)” value came to 0.9±0; the ΔH is -10.0 ± 0.1 kcal/mol; the “−T ΔS” value is 3.4 ± 0.1 kcal/mol; the “r.p./n = (Kd(D-galactose)/Kd(ligand))/n” value was determined as 6.2.

Regarding `CC[C@H](C)[C@H](NC(=O)[C@H](CCCCN)NC(=O)[C@H](Cc1ccccc1)NC(=O)[C@H](CCCCNC(=O)[C@H](CC(C)C)NC(=O)[C@@H]1CCCN1C(=O)[C@H](CCCCN)NC(=O)CCS[C@@H]1O[C@H](CO)[C@H](O)[C@H](O)[C@H]1O)NC(=O)[C@H](CC(C)C)NC(=O)[C@@H]1CCCN1C(=O)[C@H](CCCCN)NC(=O)CCS[C@@H]1O[C@H](CO)[C@H](O)[C@H](O)[C@H]1O)C(N)=O` [GalBG1] ([Mpa](βGal)KPLK([Leu-Pro-Lys-X1])FKI-NH2), the “r.p./n, relative potency per galactose residue = (MIC(D-galactose)/MIC(ligand))/n” value in test [1] turned out to be 2.5. In test [2], the dissociation constant Kd is 2.1 ± 1 µM; the “n′ (stoichiometry, number of occupied lectin galactose binding sites per dendrimer)” value is 2.5±0.3; the ΔH was -8.3 ± 0.4 kcal/mol; the “−T ΔS” value is 0.7 ± 0.4 kcal/mol. In addition, in test [2], the “r.p./n = (Kd(D-galactose)/Kd(ligand))/n” value is reported as 20.5.

As to `O=C[C@H](O)[C@@H](O)[C@@H](O)[C@H](O)CO` [D-galactose], in test [2], the “n′ (stoichiometry, number of occupied lectin galactose binding sites per dendrimer)” value was determined as 1.1±0.1; the ΔH was -8.4 ± 0.1 kcal/mol; the “−T ΔS” value turned out to be 2.3 ± 0.4 kcal/mol.
